Laboratory results as given in ChEMBL document CHEMBL1133874, “Synthesis of N(1)-substituted analogues of (2R,4R)-4-amino-pyrrolidine-2,4-dicarboxylic acid as agonists, partial agonists, and antagonists of group II metabotropic glutamate receptors” (Bioorg Med Chem Lett, 2001).

Key:
Type in all cases: functional
[1] = molecular target: T1, Metabotropic glutamate receptor 6 (Rattus norvegicus, UniProt P35349); assay: Effective concentration for agonistic activity at Metabotropic glutamate receptor 6; Not active
T1 sequence (P35349 whole entry): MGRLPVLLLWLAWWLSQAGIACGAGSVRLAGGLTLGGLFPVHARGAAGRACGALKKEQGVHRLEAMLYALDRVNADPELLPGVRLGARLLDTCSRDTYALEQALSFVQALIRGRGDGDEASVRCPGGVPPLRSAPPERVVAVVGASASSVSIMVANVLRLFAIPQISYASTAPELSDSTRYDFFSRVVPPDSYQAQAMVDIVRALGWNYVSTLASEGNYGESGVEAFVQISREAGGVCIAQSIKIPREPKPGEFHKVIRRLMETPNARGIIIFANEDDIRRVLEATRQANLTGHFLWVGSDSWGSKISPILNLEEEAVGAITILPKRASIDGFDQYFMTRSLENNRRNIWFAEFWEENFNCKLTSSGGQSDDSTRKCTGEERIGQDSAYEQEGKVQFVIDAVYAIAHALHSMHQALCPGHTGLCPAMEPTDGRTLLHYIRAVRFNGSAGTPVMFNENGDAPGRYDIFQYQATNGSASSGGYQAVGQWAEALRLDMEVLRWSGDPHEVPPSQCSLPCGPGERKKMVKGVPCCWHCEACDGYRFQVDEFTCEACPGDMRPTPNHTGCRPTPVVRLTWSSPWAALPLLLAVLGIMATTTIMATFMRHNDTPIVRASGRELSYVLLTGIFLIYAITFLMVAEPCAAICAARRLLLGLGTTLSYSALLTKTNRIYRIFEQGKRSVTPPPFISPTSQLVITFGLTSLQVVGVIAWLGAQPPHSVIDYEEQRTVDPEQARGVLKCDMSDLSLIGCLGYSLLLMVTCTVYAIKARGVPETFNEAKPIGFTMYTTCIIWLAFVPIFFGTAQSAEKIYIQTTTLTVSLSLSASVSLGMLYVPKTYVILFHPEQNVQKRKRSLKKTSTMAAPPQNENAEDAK

[2] = molecular target: T2, Metabotropic glutamate receptor 3 (Rattus norvegicus, UniProt P31422); assay: Inhibitory concentration required for antagonistic activity at Metabotropic glutamate receptor 3
T2 sequence (P31422 whole entry): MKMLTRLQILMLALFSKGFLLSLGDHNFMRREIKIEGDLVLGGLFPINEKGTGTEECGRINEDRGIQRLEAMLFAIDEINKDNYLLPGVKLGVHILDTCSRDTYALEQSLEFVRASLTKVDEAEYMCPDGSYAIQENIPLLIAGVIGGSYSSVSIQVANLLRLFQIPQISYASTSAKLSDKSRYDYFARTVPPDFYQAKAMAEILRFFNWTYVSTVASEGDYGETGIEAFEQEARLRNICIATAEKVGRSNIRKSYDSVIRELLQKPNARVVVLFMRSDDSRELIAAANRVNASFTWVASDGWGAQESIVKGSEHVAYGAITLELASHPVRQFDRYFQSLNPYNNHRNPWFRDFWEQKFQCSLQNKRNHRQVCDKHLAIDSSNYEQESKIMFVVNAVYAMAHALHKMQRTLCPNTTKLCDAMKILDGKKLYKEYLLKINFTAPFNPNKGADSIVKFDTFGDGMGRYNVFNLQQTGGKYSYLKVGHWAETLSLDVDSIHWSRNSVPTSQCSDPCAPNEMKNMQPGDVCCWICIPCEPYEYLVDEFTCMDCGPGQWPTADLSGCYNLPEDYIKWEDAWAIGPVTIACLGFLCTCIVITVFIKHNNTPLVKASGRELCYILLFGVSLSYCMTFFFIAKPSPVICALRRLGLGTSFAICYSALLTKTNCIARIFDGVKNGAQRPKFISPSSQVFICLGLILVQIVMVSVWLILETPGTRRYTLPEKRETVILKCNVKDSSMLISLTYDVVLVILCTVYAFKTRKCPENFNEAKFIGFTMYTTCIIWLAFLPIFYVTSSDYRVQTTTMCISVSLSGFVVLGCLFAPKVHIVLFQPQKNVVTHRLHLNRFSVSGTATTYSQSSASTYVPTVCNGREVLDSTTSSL

[3] = molecular target: T3, Metabotropic glutamate receptor 2 (Rattus norvegicus, UniProt P31421); assay: Inhibitory concentration required for antagonistic activity at Metabotropic glutamate receptor 2
T3 sequence (P31421 whole entry): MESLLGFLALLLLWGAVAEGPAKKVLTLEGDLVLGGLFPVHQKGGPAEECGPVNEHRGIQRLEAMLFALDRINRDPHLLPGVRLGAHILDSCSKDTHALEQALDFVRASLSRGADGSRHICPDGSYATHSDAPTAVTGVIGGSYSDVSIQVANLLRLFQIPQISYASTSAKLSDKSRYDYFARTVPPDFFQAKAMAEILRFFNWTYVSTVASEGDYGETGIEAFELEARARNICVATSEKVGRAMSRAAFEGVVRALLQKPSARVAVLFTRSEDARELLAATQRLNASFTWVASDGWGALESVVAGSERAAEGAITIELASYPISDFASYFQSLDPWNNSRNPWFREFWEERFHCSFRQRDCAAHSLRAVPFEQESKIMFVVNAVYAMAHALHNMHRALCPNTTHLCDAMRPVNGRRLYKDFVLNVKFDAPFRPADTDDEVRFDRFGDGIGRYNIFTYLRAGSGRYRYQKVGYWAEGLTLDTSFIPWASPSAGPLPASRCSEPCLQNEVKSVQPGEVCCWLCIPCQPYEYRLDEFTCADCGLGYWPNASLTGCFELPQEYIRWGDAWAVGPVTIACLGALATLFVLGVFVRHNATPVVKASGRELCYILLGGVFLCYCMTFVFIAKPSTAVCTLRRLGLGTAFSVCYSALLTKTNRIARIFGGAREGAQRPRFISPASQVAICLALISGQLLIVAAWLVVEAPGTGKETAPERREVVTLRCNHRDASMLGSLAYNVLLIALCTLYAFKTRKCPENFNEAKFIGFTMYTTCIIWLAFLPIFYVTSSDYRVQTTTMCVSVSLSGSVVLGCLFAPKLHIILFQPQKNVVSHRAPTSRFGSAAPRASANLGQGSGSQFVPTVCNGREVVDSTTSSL
Outline: (§1)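 Antagonism at mGluR2 stably expressed in CHO cells, tested against 2 μM glutamate and read as forskolin-induced cAMP formation. Dose-response curves; means ± SEM from at least three experiments run in triplicate.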

[4] = molecular target: T3, Metabotropic glutamate receptor 2; assay: Effective concentration required for agonistic activity at Metabotropic glutamate receptor 2
[5] = molecular target: T2, Metabotropic glutamate receptor 3; assay: Effective concentration required for agonistic activity at Metabotropic glutamate receptor 3
Outline: (§2)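 Agonist activity at mGluR3, stably expressed in CHO cells together with a chimeric construct. Dose-response curves; means ± SEM from at least three experiments run in triplicate.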

[6] = molecular target: T2, Metabotropic glutamate receptor 3; assay: Inhibitory concentration required for antagonistic activity at Metabotropic glutamate receptor 3; Not active
[7] = molecular target: T2, Metabotropic glutamate receptor 3; assay: Effective concentration required for agonistic activity at Metabotropic glutamate receptor 3; Not active; outline: as §2
[8] = molecular target: T1, Metabotropic glutamate receptor 6; assay: Effective concentration required for agonistic activity at Metabotropic glutamate receptor 6
[9] = molecular target: T3, Metabotropic glutamate receptor 2; assay: Effective concentration required for partial agonistic activity at Metabotropic glutamate receptor 2; Partial agonist
[10] = molecular target: T1, Metabotropic glutamate receptor 6; assay: Effective concentration required for partial agonistic activity at Metabotropic glutamate receptor 6; Partial agonist
[11] = molecular target: T2, Metabotropic glutamate receptor 3; assay: Effective concentration required for partial agonistic activity at Metabotropic glutamate receptor 3; Partial agonist; outline: as §2
[12] = molecular target: T3, Metabotropic glutamate receptor 2; assay: Inhibitory concentration required for antagonistic activity at Metabotropic glutamate receptor 2; Not active; outline: as §1
[13] = molecular target: T3, Metabotropic glutamate receptor 2; assay: Effective concentration required for agonistic activity at Metabotropic glutamate receptor 2; Not active

| SMILES | EC50 [1] | IC50 [2] [µM] | EC50 [4] [µM] | IC50 [6] | EC50 [7] | EC50 [8] [µM] | also measured |
| --- | --- | --- | --- | --- | --- | --- | --- |
| CC(N)(C(=O)O)c1ccc(C(=O)O)cc1 (configuration not stated) | Not Active | 270 | – | – | – | – | IC50 [3]: 290 µM |
| N[C@@]1(C(=O)O)CN[C@@H](C(=O)O)C1 | Not Active | – | 0.48 | – | – | – | EC50 [5]: 1.7 µM |
| CC(N)(C(=O)O)C1CC1C(=O)O (configuration not stated) | Not Active | 68 | – | – | – | – | – |
| N[C@]1(C(=O)O)C[C@H](C(=O)O)N(C(C(=O)O)c2ccccc2)C1 (some centres not stated) | – | 21 | – | – | – | 22 | – |
| Cl.Cl.N[C@]1(C(=O)O)C[C@H](C(=O)O)N(Cc2ccccc2C#Cc2ccccc2)C1 | Not Active | 23 | – | – | – | – | – |
| Cl.Cl.N[C@]1(C(=O)O)C[C@H](C(=O)O)N(Cc2ccc(C(=O)O)cc2)C1 | – | – | – | Not Active | Not Active | 58 | EC50 [9]: 4700 nM |
| Cl.Cl.N[C@]1(C(=O)O)C[C@H](C(=O)O)N(Cc2cc([N+](=O)[O-])cc([N+](=O)[O-])c2)C1 | – | – | – | Not Active | Not Active | 210 | IC50 [12]: Not Active; EC50 [13]: Not Active |
| Cl.Cl.N[C@]1(C(=O)O)C[C@H](C(=O)O)N(CC(=O)O)C1 | Not Active | – | – | Not Active | Not Active | – | EC50 [9]: 610 nM |
| Cl.Cl.N[C@]1(C(=O)O)C[C@H](C(=O)O)N(Cc2ccc([N+](=O)[O-])cc2)C1 | Not Active | – | 160 | Not Active | Not Active | – | – |
| Cl.Cl.N[C@]1(C(=O)O)C[C@H](C(=O)O)N(Cc2cccc(C(=O)O)c2)C1 | – | – | – | Not Active | Not Active | 57 | IC50 [12]: Not Active; EC50 [13]: Not Active |

Second part, led by results:

| EC50 [1] | IC50 [2] [µM] | EC50 [4] [µM] | IC50 [6] | EC50 [7] | EC50 [8] [µM] | SMILES | also measured |
| --- | --- | --- | --- | --- | --- | --- | --- |
| Not Active | – | 950 | Not Active | Not Active | – | Cl.Cl.N[C@]1(C(=O)O)C[C@H](C(=O)O)N(Cc2cccc(O)c2)C1 | – |
| – | 93 | – | – | – | 100 | N[C@]1(C(=O)O)C[C@H](C(=O)O)N(Cc2cccc([N+](=O)[O-])c2)C1 | – |
| – | 27 | 6.1 | – | – | – | N[C@]1(C(=O)O)C[C@H](C(=O)O)N(Cc2ccccc2O)C1 | EC50 [10]: 88 µM |
| Not Active | – | – | Not Active | Not Active | – | Cl.Cl.Cl.Nc1ccc(CN2C[C@@](N)(C(=O)O)C[C@@H]2C(=O)O)cc1 | EC50 [9]: 2300 nM |
| Not Active | – | 35 | Not Active | Not Active | – | Cl.Cl.Cl.Nc1ccccc1CN1C[C@@](N)(C(=O)O)C[C@@H]1C(=O)O | – |
| – | 190 | – | – | – | 320 | COc1ccc(CN2C[C@@](N)(C(=O)O)C[C@@H]2C(=O)O)cc1 | – |
| – | – | 24 | – | – | 74 | N[C@]1(C(=O)O)C[C@H](C(=O)O)N(Cc2ccc(O)cc2)C1 | EC50 [11]: 7.5 µM |
| Not Active | – | 37 | – | – | – | Cl.Cl.Cl.N[C@]1(C(=O)O)C[C@H](C(=O)O)N(Cc2ccccn2)C1 | EC50 [5]: 37 µM |
| – | – | 4 | – | – | 110 | N[C@]1(C(=O)O)C[C@H](C(=O)O)N(Cc2ccccc2[N+](=O)[O-])C1 | EC50 [5]: 6.8 µM |
| Not Active | – | 33 | Not Active | Not Active | – | Cl.Cl.N[C@]1(C(=O)O)C[C@H](C(=O)O)N(Cc2ccccc2C(=O)O)C1 | – |
| – | – | – | – | – | 310 | N[C@]1(C(=O)O)C[C@H](C(=O)O)N(Cc2ccccc2Br)C1 | – |
